# Activity calls are given as the source filed them. No cut-off for these calls is given here.
# Columns and labels:
# Candida albicans = experiment: Antifungal activity against Candida albicans at 25 ug/disk by paper disk method; type: functional; conditions: read-out: IZ
# Outline: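 Paper disk diffusion against Candida albicans with 25 µg loaded per disk; read-out is the diameter of the clear zone of inhibition, in mm.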
# K562 = experiment: Cytotoxicity against human K562 cells; type: functional; conditions: read-out: LC50 (the source's name)
# Nucleic Acid [1] = experiment: Induction of Escherichia coli double stranded DNA cleavage at 10 ug/20 mL by gel electrophoresis; type: nucleic-acid assay
# Outline: (§1)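 Nucleic acids (double-stranded DNA and 16S rRNA) were isolated from E. coli and exposed to compound at 10 µg/20 mL; cleavage was scored by gel electrophoresis.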
# Nucleic Acid [2] = experiment: Induction of Escherichia coli 16S rRNA cleavage at 10 ug/20 mL by gel electrophoresis; type: nucleic-acid assay; outline: as §1
SMILES,zone of inhibition at 25 µg/disc (Candida albicans) [mm],CC50 (K562) [µg/mL],Activity (Nucleic Acid [1]),Activity (Nucleic Acid [2])
CC(C)=C1CCN=C1C[C@@H](C)[C@H]1CC[C@H]2C3=CC[C@H]4[C@@H](O)[C@@H](N(C)C)CC[C@]4(C)[C@H]3CC[C@]12C [LOKYSTEROLAMINE A],9,0.9,inactive,inactive
CC(C)=C1CC[N+]([O-])=C1C[C@@H](C)[C@H]1CC[C@H]2C3=CC[C@H]4[C@@H](O)[C@@H](N(C)C)CC[C@]4(C)[C@H]3CC[C@]12C [PLAKINAMINE E],12,0.2,Active,Active
CC(C)=C1CCN=C1C[C@@H](C)[C@H]1CC[C@H]2C3=CC[C@H]4C(=O)[C@@H](N(C)C)CC[C@]4(C)[C@H]3CC[C@]12C [PLAKINAMINE F],8,1.3,inactive,inactive

# Reference: ChEMBL document CHEMBL1156382, “New steroidal alkaloids from an undescribed sponge of the genus Corticium” (2001)
